In general, Ki refers to the dissociation constant of the complex between target and ligand, obtained from inhibition or displacement. Read a high Ki as lower affinity. By pKi is commonly meant the negative decadic logarithm of the Ki, by convention in mol/L. Read a low pKi as a high Ki. One may read the inhibition as the change of the read-out against control, counted positive when it falls.

pKi: −log10 of the molar value.

For one assay, the target named is Pancreatic elastase (Sus scrofa, UniProt P08419+P00772). Nature of the assay: Ki value was evaluated for the inhibition of porcine pancreatic elastase. In kind it is protein assay. The method, boiled down: (§1)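 PPE, 9.0 × 10⁻⁶ M, incubated with inhibitor in acetonitrile in 50 mM phosphate pH 6.5 at 25 °C, at inhibitor:enzyme ratios of 20–150. Aliquots taken over time were assayed with Boc-L-Ala-p-nitrophenyl ester: 30 s preincubation, then absorbance change over 2 min at 347.5 nm. Controls contained acetonitrile. Kobs came from ln(Et/E0) vs time, two runs per concentration. Ki and k3 came from the double-reciprocal replot, and k3/Ki was computed.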

Assay [1] has as its target T1, Pancreatic elastase (Sus scrofa) (UniProt P08419+P00772). Nature of the assay: k3 value was evaluated for the inhibition of porcine pancreatic Elastase. In kind it is protein assay. The method in brief: as §1
Assay [2] has as its target T1, Pancreatic elastase (Sus scrofa). Nature of the assay: k3/k1 ratio of the compound. In kind it is protein assay. The method in brief: as §1
The next assay has as its target T2, Neutrophil elastase (Homo sapiens, UniProt P08246).
T2 sequence (P08246 whole entry): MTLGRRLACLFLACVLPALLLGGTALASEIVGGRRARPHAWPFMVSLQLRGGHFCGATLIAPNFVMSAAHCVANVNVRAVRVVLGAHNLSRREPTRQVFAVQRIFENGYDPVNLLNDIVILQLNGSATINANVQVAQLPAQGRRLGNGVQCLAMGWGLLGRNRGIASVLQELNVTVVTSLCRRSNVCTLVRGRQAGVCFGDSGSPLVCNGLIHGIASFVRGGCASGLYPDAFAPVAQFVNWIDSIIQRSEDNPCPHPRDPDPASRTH
The experiment in a line: Ki value was evaluated for the inhibition of human leukocyte elastase. The method in brief:
(§2)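 HLE, 1.6 × 10⁻⁷ M, in Tris-HCl buffer pH 8.0 at 25 °C. Inhibitor was dissolved in N-methylpyrrolidinone. Loss of activity was followed continuously with succinyl-L-trialanyl-p-nitroanilide at 410 nm as a pseudo-first-order reaction, and rate constants were found by the Tsou method. Ki and k3 were taken from the double-reciprocal replot 1/kobsd vs 1/[I].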

Assay [3] concerns the target T1, Pancreatic elastase (Sus scrofa). The experiment in a line: k3 value was evaluated for the inhibition of porcine pancreatic elastase. The format is protein assay. The method, boiled down: as §1
Assay [4] addresses T3, Neutrophil elastase (Homo sapiens) (UniProt P08246).
T3 sequence (whole entry): T2 sequence (P08246 whole entry)
Nature of the assay: k3 value was evaluated for the inhibition of human leukocyte elastase. The method, boiled down:
as §2

The target of assay [5] is T3, Neutrophil elastase (Homo sapiens). The experiment in a line: Percent inhibition against human leukocyte elastase. The conditions noted are these: concentration not given here. The method, boiled down:
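HLE, 1.53 × 10⁻⁴ M stock in Tris-HCl pH 7.5, was incubated with inhibitor for 20 min. Residual activity was assayed by adding succinyltrialanyl-p-nitroanilide (2.3 × 10⁻³ M stock in Tris buffer).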

The target of assay [6] is T1, Pancreatic elastase (Sus scrofa). Nature of the assay: Percent inhibition against porcine pancreatic elastase. The format is protein assay. The conditions noted are these: concentration not given here. The method, boiled down: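 PPE, 4.50 × 10⁻⁶ M stock in phosphate buffer pH 6.5, was incubated at 25 °C for 20 min with inhibitor (2.50 × 10⁻³ M stock in acetonitrile). Remaining activity was assayed by adding Boc-L-alanyl-p-nitroanilide (2.22 × 10⁻² M stock).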

With `CCCCNC(=O)n1ccnc1C`, the Ki at Pancreatic elastase was 2410 µM. This compound registered a k3 in assay [1] of 0.005 s⁻¹.
For the compound `COC(=O)[C@H](CC(C)C)NC(=O)n1ccnc1`, the Ki on Pancreatic elastase came out at 1170 µM. For the same compound, in assay [1], the k3 came to 0.000667 s⁻¹. In addition, the k3/k1 in assay [2] stood at 0.5 M⁻¹ s⁻¹.
Consider `COC(=O)[C@@H](NC(=O)n1ccnc1)C(C)C`, for which, on Neutrophil elastase, the pKi was 2.74. On Pancreatic elastase, the Ki stood at 1110 µM. The values for the k3 in assay [3] and in assay [4] were 0.183 min⁻¹ and 20.8 min⁻¹, respectively.
`CCCCCCCc1nccn1C(=O)NCCCC` displayed a Ki on Pancreatic elastase of 2410 µM. The compound further yielded a k3 in assay [1] of 0.002 s⁻¹.
Consider `COC(=O)C(CCSC)N=C=O` (centres undefined), for which the inhibition was determined as 100% in assay [5] and 27% in assay [6].
At Pancreatic elastase, `CCCCNC(=O)n1cnc(C)c1` had a Ki of 7230 µM. Besides, the k3 in assay [1] came out at 0.001 s⁻¹.
For `CCC(C)[C@H](NC(=O)n1ccnc1)C(=O)OC` (some centres undefined), the Ki on Pancreatic elastase came out at 1220 µM. Moreover, the k3 in assay [1] worked out at 0.00117 s⁻¹. The k3/k1 in assay [2] is 1 M⁻¹ s⁻¹.
At Pancreatic elastase, `CCCCNC(=O)n1ccnc1CC` yielded a Ki of 470 µM. This compound had a k3 in assay [1] of 0.002 s⁻¹.
`CCCCC(NC(=O)n1ccnc1)C(=O)OC` (centres undefined) had a pKi on Neutrophil elastase of 3.00. The Ki on Pancreatic elastase was found to be 1940 µM. The k3 in assay [1] stood at 0.00425 s⁻¹; in assay [4] it was 10 min⁻¹.
In turn, `CCCCNC(=O)n1ccnc1` registered a Ki at Pancreatic elastase of 1400 µM. Moreover, the k3 in assay [3] is 0.66 min⁻¹.
At Neutrophil elastase, `CCC[C@H](NC(=O)n1ccnc1)C(=O)OC` gave a negative-log Ki (pKi) of 3.49. Besides, the Ki on Pancreatic elastase turned out to be 840 µM. Also, the k3 in assay [1] is 0.00537 s⁻¹; in assay [4], 9.6 min⁻¹.
Consider `CCCC(N=C=O)C(=O)OC` (centres undefined), for which the inhibition in assay [5] came to 100%; in assay [6], 98%.
The like results for `COC(=O)[C@H](CCSC)NC(=O)n1ccnc1` were, in that order, 100% and 0%.

For the origin of these results see ChEMBL document CHEMBL1122889, “Amino acid derived latent isocyanates: irreversible inactivation of porcine pancreatic elastase and human leukocyte elastase” (J Med Chem, 1985).
